{
  "source": "ChEMBL document CHEMBL5113552",
  "about": "“(-)-Epigallocatechin Gallate is a Noncompetitive Inhibitor of NAD Kinase” (ACS Med Chem Lett, 2022)",
  "key": {"[1]": {"experiment": "Cytotoxicity against human C85 cells assessed as inhibition of cell growth", "format": "functional, cell-based", "conditions": "CCCL-1"}, "RL": {"system": "RL", "experiment": "Cytotoxicity against human RL cells assessed as inhibition of cell growth", "format": "functional, cell-based"}, "CCRF-CEM": {"system": "CCRF-CEM", "experiment": "Cytotoxicity against human CCRF-CEM cells assessed as inhibition of cell growth", "format": "functional, cell-based"}, "MOLT-4": {"system": "MOLT-4", "experiment": "Cytotoxicity against human MOLT-4 cells assessed as inhibition of cell growth", "format": "functional, cell-based"}, "NAD kinase [2]": {"molecular_target": "T1, NAD kinase (Homo sapiens, UniProt O95544)", "T1 sequence (O95544 whole entry)": "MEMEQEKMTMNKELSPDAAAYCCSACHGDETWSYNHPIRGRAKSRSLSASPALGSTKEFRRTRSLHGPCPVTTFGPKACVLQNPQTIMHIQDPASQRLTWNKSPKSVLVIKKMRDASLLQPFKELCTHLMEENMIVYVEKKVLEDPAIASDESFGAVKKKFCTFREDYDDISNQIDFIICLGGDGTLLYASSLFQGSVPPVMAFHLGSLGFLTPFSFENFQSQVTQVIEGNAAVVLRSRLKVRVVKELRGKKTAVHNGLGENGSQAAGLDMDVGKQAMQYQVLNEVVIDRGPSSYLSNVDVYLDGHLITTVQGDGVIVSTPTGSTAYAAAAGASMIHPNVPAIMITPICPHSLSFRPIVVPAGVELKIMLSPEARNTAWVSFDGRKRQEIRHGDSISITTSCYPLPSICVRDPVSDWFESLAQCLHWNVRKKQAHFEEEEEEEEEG", "experiment": "Inhibition of human NADK by HPLC analysis"}, "NAD kinase [3]": {"molecular_target": "T1, NAD kinase", "experiment": "Inhibition of NADK (unknown origin) by HPLC analysis"}, "[4]": {"molecular_target": "T2, NAD kinase (Homo sapiens) (UniProt O95544)", "T2 sequence (whole entry)": "T1 sequence (O95544 whole entry)", "experiment": "Binding affinity to human NADK (345 to 365 residues) assessed as decrease in deuterium incorporation at 80 uM measured after 30 mins by HDX-MS analysis", "design": "scale not given: the % may be the effect or the level left"}, "PC-9": {"system": "PC-9", "experiment": "Cytotoxicity against human PC-9 cells harboring wild type KRAS assessed as inhibition of cell growth at 60 uM measured on day 4", "format": "functional, cell-based", "procedure,_shortened": "(§1)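 Lung cancer cell lines (PC-9 KRAS WT, A549 KRAS G12S, H358 and H23 KRAS G12C) exposed to a range of concentrations. Growth curves were built by following cell number over days (day 4 is cited) against a DMSO control. n = 3 replicates; significance was judged at P < 0.05, 0.01 and 0.001.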"}, "[5]": {"molecular_target": "T2, NAD kinase (Homo sapiens)", "experiment": "Binding affinity to human NADK (410 to 418 residues) assessed as decrease in deuterium incorporation at 80 uM measured after 30 mins by HDX-MS analysis", "design": "scale not given: the % may be the effect or the level left"}, "[6]": {"molecular_target": "T2, NAD kinase (Homo sapiens)", "experiment": "Binding affinity to human NADK (155 to 164 residues) assessed as decrease in deuterium incorporation at 80 uM measured after 30 mins by HDX-MS analysis", "design": "scale not given: the % may be the effect or the level left"}, "A549 [7]": {"system": "A549", "experiment": "Cytotoxicity against human A549 cells harboring KRAS […] mutant assessed as inhibition of cell growth at 30 uM", "format": "functional, cell-based"}, "A549 [8]": {"system": "A549", "experiment": "Cytotoxicity against human A549 cells harboring KRAS G12S mutant assessed as inhibition of cell growth at 50 uM"}, "NCI-H358": {"system": "NCI-H358", "experiment": "Cytotoxicity against human H358 cells harboring KRAS G12C mutant assessed as inhibition of cell growth at 30 uM", "format": "functional", "procedure,_shortened": "as §1"}, "NCI-H23": {"system": "NCI-H23", "experiment": "Cytotoxicity against human H23 cells harboring KRAS G12C mutant assessed as inhibition of cell growth at 30 uM", "format": "functional", "procedure,_shortened": "as §1"}, "NAD kinase [9]": {"molecular_target": "T1, NAD kinase", "experiment": "Inhibition of NADK delta 95 kinase domain (unknown origin) at 80 uM measured after 30 mins by […]"}, "NAD kinase [10]": {"molecular_target": "T1, NAD kinase", "experiment": "Non-competitive inhibition of N-terminal full length NADK (unknown origin) expressed in Escherichia coli BL21(DE3) cells by enzymatic activity assay"}, "NAD kinase [11]": {"molecular_target": "T1, NAD kinase", "experiment": "Binding affinity to N-terminal full length NADK (unknown origin) expressed in Escherichia coli BL21(DE3) cells assessed as dissociation constant by surface plasmon resonance assay"}},
  "note": "Activity calls are given as the source filed them. The rule behind the calls is not given here.",
  "data": [
    {"compound": "NC(=S)c1cccnc1", "values": [
      {"measurement": "IC50", "setting": "[1]", "result": 10, "unit": "µM"},
      {"measurement": "IC50", "setting": "RL", "result": 10, "unit": "µM"},
      {"measurement": "IC50", "setting": "CCRF-CEM", "result": 10, "unit": "µM"},
      {"measurement": "IC50", "setting": "MOLT-4", "result": 10, "unit": "µM"}
    ]},
    {"compound": "Nc1ncnc2c1ncn2[C@@H]1O[C@H](CSSC[C@H]2O[C@@H](n3c(Br)nc4c(N)ncnc43)[C@H](O)[C@@H]2O)[C@@H](O)[C@H]1O", "values": [
      {"measurement": "Ki", "setting": "NAD kinase [2]", "result": 6, "unit": "µM"}
    ]},
    {"compound": "Nc1ncnc2c1ncn2[C@@H]1O[C@H](CSSC[C@H]2O[C@@H](n3cnc4c(N)ncnc43)[C@H](O)[C@@H]2O)[C@@H](O)[C@H]1O", "values": [
      {"measurement": "Ki", "setting": "NAD kinase [2]", "result": 45, "unit": "µM"}
    ]},
    {"compound": "Nc1ncnc2c1nc(Br)n2[C@@H]1O[C@H](CSSC[C@H]2O[C@@H](n3c(Br)nc4c(N)ncnc43)[C@H](O)[C@@H]2O)[C@@H](O)[C@H]1O", "values": [
      {"measurement": "Ki", "setting": "NAD kinase [2]", "result": 6, "unit": "µM"}
    ]},
    {"compound": "Oc1cc(O)c2c(c1)O[C@@H](c1cc(O)c(O)c(O)c1)[C@H](O)C2", "note": "[(-)-GALLOCATECHIN]", "values": [
      {"measurement": "IC50", "setting": "NAD kinase [3]", "result": "> 100", "unit": "µM"}
    ]},
    {"compound": "Oc1cc(O)c2c(c1)O[C@H](c1cc(O)c(O)c(O)c1)[C@H](O)C2", "note": "[EPIGALLOCATECHIN]", "values": [
      {"measurement": "IC50", "setting": "NAD kinase [3]", "result": "> 100", "unit": "µM"}
    ]},
    {"compound": "O=C(O[C@@H]1Cc2c(O)cc(O)cc2O[C@@H]1c1cc(O)c(O)c(O)c1)c1cc(O)c(O)c(O)c1", "note": "[EPIGALOCATECHIN GALLATE]", "values": [
      {"measurement": "Activity", "setting": "[4]", "result": 21.1, "unit": "%"},
      {"measurement": "Activity", "setting": "PC-9", "result": "Active"},
      {"measurement": "Activity", "setting": "[5]", "result": 21.8, "unit": "%"},
      {"measurement": "Activity", "setting": "[6]", "result": 12.9, "unit": "%"},
      {"measurement": "Activity", "setting": "A549 [7]", "result": "Active"},
      {"measurement": "inhibition at 50 µM", "setting": "A549 [8]", "result": 100, "unit": "%"},
      {"measurement": "inhibition at 30 µM", "setting": "NCI-H358", "result": 100, "unit": "%"},
      {"measurement": "inhibition at 30 µM", "setting": "NCI-H23", "result": 100, "unit": "%"},
      {"measurement": "IC50", "setting": "NAD kinase [9]", "result": 0.96, "unit": "µM"},
      {"measurement": "Ki", "setting": "NAD kinase [10]", "result": 3.28, "unit": "µM"},
      {"measurement": "Kd", "setting": "NAD kinase [11]", "result": 1.78, "unit": "µM"}
    ]}
  ]
}
